{"source": "ChEMBL document CHEMBL1641436", "about": "“Synthesis of sugar-amino acid-nucleosides as potential glycosyltransferase inhibitors” (Bioorg Med Chem, 2011)"}
{"target": "T1, Galactofuranosyltransferase GlfT2 (Mycobacterium tuberculosis) (UniProt O53585)", "T1 sequence (whole entry)": "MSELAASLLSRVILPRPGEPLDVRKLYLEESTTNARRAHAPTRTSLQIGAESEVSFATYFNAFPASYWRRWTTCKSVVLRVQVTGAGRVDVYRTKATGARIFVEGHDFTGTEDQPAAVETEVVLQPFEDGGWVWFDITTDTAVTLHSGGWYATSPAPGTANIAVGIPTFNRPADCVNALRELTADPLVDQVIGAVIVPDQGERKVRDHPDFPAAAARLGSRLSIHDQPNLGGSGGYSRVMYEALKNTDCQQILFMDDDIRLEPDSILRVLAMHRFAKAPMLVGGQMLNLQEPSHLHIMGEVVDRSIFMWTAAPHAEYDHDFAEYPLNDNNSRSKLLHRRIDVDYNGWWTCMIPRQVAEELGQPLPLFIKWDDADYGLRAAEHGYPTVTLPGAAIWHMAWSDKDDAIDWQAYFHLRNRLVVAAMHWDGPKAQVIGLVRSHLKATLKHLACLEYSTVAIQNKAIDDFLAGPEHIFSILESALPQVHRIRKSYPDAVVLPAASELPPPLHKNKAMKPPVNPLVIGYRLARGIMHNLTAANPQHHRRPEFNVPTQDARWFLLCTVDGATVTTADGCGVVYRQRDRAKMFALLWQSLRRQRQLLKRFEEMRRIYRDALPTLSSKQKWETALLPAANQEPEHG", "test": "Inhibition of Mycobacterium tuberculosis GIFT2 at 2 mM at pH7.6 by spectrophotometric assay", "how_it_was_run": "(§1)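 Coupled PK/LDH spectrophotometric assay of GlfT2. Mix contained 100 mM MOPS pH 7.6, 50 mM KCl, 20 mM MgCl2, 1.1 mM NADH, 3.5 mM PEP, 3.75 U PK and 16.8 U LDH, with β-D-Galf-(1→5)-β-D-Galf-(1→6)-β-D-Galf-octyl as acceptor. Diluted GlfT2 was added to start the reaction at 37 °C, with A340 read every 10–15 s. Closest duplicate velocities were blank-corrected and expressed as % of mean control.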", "units": {"inhibition": "%"}}
{"smiles": "O=C1CCN([C@@H]2O[C@H](CNC(=O)[C@H](Cc3c[nH]c4ccccc34)NC(=O)C[C@H]3O[C@@H](CO)[C@H](O)[C@H]3O)[C@@H](O)[C@H]2O)C(=O)N1", "inhibition": "< 10"}
{"smiles": "O=C(C[C@H]1O[C@@H](CO)[C@H](O)[C@H]1O)N[C@@H](Cc1c[nH]c2ccccc12)C(=O)NC[C@H]1O[C@@H](n2ccc(=O)[nH]c2=O)[C@H](O)[C@@H]1O", "inhibition": 30}
{"smiles": "O=C(C[C@@H]1O[C@@H](CO)[C@H](O)[C@H]1O)N[C@@H](Cc1c[nH]c2ccccc12)C(=O)NC[C@H]1O[C@@H](n2ccc(=O)[nH]c2=O)[C@H](O)[C@@H]1O", "inhibition": "< 10"}
{"smiles": "O=C(C[C@H]1O[C@@H](CO)[C@H](O)[C@H]1O)N[C@@H](Cc1cnc[nH]1)C(=O)NC[C@H]1O[C@@H](n2ccc(=O)[nH]c2=O)[C@H](O)[C@@H]1O", "inhibition": 37}
{"smiles": "O=C1CCN([C@@H]2O[C@H](CNC(=O)[C@H](Cc3cnc[nH]3)NC(=O)C[C@H]3O[C@@H](CO)[C@H](O)[C@H]3O)[C@@H](O)[C@H]2O)C(=O)N1", "inhibition": "< 10"}
{"smiles": "O=C(C[C@@H]1O[C@@H](CO)[C@H](O)[C@H]1O)N[C@@H](Cc1cnc[nH]1)C(=O)NC[C@H]1O[C@@H](n2ccc(=O)[nH]c2=O)[C@H](O)[C@@H]1O", "inhibition": 14}
{"smiles": "O=C1CCN([C@@H]2O[C@H](CNC(=O)[C@H](Cc3cnc[nH]3)NC(=O)C[C@@H]3O[C@@H](CO)[C@H](O)[C@H]3O)[C@@H](O)[C@H]2O)C(=O)N1", "inhibition": "< 10"}
{"smiles": "O=C1CCN([C@@H]2O[C@H](CNC(=O)[C@H](Cc3c[nH]c4ccccc34)NC(=O)C[C@@H]3O[C@@H](CO)[C@H](O)[C@H]3O)[C@@H](O)[C@H]2O)C(=O)N1", "inhibition": "< 10"}
{"target": "T2, Galactofuranosyltransferase GlfT2 (Mycobacterium tuberculosis, UniProt O53585)", "T2 sequence (O53585 whole entry)": "T1 sequence (whole entry)", "test": "Inhibition of Mycobacterium tuberculosis GIFT2 at pH7.6 by spectrophotometric assay", "units": {"IC50": "µM"}}
{"smiles": "O=C(C[C@H]1O[C@H](CO)[C@H](O)[C@H](O)[C@H]1O)N[C@@H](Cc1cnc[nH]1)C(=O)NC[C@H]1O[C@@H](n2ccc(=O)[nH]c2=O)[C@H](O)[C@@H]1O", "IC50": 332}
{"target": "T1, Galactofuranosyltransferase GlfT2 (Mycobacterium tuberculosis)", "test": "Inhibition of Mycobacterium tuberculosis GIFT2 at 4 mM at pH7.6 by spectrophotometric assay", "how_it_was_run": "as §1", "units": {"inhibition": "%"}}
{"smiles": "O=C(C[C@H]1O[C@H](CO)[C@H](O)[C@H](O)[C@H]1O)N[C@@H](Cc1cnc[nH]1)C(=O)NC[C@H]1O[C@@H](n2ccc(=O)[nH]c2=O)[C@H](O)[C@@H]1O", "inhibition": 79}
{"smiles": "O=C1CCN([C@@H]2O[C@H](CNC(=O)[C@H](Cc3c[nH]c4ccccc34)NC(=O)C[C@H]3O[C@H](CO)[C@H](O)[C@H](O)[C@H]3O)[C@@H](O)[C@H]2O)C(=O)N1", "inhibition": 53}
{"smiles": "NC(=O)CC[C@H](NC(=O)C[C@H]1O[C@H](CO)[C@H](O)[C@H](O)[C@H]1O)C(=O)NC[C@H]1O[C@@H](n2ccc(=O)[nH]c2=O)[C@H](O)[C@@H]1O", "inhibition": "< 10"}
{"smiles": "O=C(C[C@H]1O[C@H](CO)[C@H](O)[C@H](O)[C@H]1O)N[C@@H](Cc1c[nH]c2ccccc12)C(=O)NC[C@H]1O[C@@H](n2ccc(=O)[nH]c2=O)[C@H](O)[C@@H]1O", "inhibition": 75}
{"smiles": "NC(=O)CC[C@H](NC(=O)C[C@H]1O[C@H](CO)[C@H](O)[C@H](O)[C@H]1O)C(=O)NC[C@H]1O[C@@H](N2CCC(=O)NC2=O)[C@H](O)[C@@H]1O", "inhibition": "< 10"}
{"smiles": "O=C1CCN([C@@H]2O[C@H](CNC(=O)[C@H](Cc3cnc[nH]3)NC(=O)C[C@H]3O[C@H](CO)[C@H](O)[C@H](O)[C@H]3O)[C@@H](O)[C@H]2O)C(=O)N1", "inhibition": 18}
